Measured values taken from article PMC11005929 (Diabetes, Metabolic Syndrome and Obesity, 2024).

Experiments:
db/db mice = experiment: Glucose-lowering effect of repeated administration in db/db mice; assay type: in vivo, mouse
DIO mice = experiment: Repeated administration in diet-induced obesity; assay type: in vivo, mouse; conditions: s.c. once daily (DR10627 3, 10, 30 nmol/kg; liraglutide 80 nmol/kg)
Outline: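 Male C57BL/6 mice, 7 weeks old, kept 11 weeks on a 60% kcal fat diet; those at 42.2–48.7 g were randomised (n=10/group). Standard-diet mice served as normal controls. Dosed s.c. once daily at 5 mL/kg for 57 days. Body weight and food intake were recorded after dosing, and weight change and cumulative intake were calculated. Mean ± SD.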

[1] = system: non-diabetic participants; conditions: 2-year treatment, SCALE trials; cited from earlier work
[2] = Phase 3 trial; cited from earlier work

| Compound | blood glucose level before administration on D28 (db/db mice; 50 nmol/kg s.c. once daily, n=10, mean ± SD, vehicle 33.6 ± 6.4) [mM] | blood glucose levels after treatment on D1 (db/db mice; first s.c. dose (DR10627 2, 6, 18 nmol/kg; liraglutide 50 nmol/kg)) | body weight from D5 to D57 compared to the vehicle (DIO mice) | weight loss [1] | rate of antitaspoglutide antibodies detection [2] [%] |
| --- | --- | --- | --- | --- | --- |
| CCCCCCCCCCCCCCCC(=O)N[C@@H](CCC(=O)NCCCC[C@H](NC(=O)[C@H](C)NC(=O)[C@H](C)NC(=O)[C@H](CCC(N)=O)NC(=O)CNC(=O)[C@H](CCC(=O)O)NC(=O)[C@H](CC(C)C)NC(=O)[C@H](Cc1ccc(O)cc1)NC(=O)[C@H](CO)NC(=O)[C@H](CO)NC(=O)[C@@H](NC(=O)[C@H](CC(=O)O)NC(=O)[C@H](CO)NC(=O)[C@@H](NC(=O)[C@H](Cc1ccccc1)NC(=O)[C@@H](NC(=O)CNC(=O)[C@H](CCC(=O)O)NC(=O)[C@H](C)NC(=O)[C@@H](N)Cc1c[nH]cn1)[C@@H](C)O)[C@@H](C)O)C(C)C)C(=O)N[C@@H](CCC(=O)O)C(=O)N[C@@H](Cc1ccccc1)C(=O)N[C@H](C(=O)N[C@@H](C)C(=O)N[C@@H](Cc1c[nH]c2ccccc12)C(=O)N[C@@H](CC(C)C)C(=O)N[C@H](C(=O)N[C@@H](CCCNC(=N)N)C(=O)NCC(=O)N[C@@H](CCCNC(=N)N)C(=O)NCC(=O)O)C(C)C)[C@@H](C)CC)C(=O)O [liraglutide] | 27.0 ± 3.9 | decreased significantly | significantly reduced | 5–10% | – |
| taspoglutide | – | – | – | – | 49 |
